Drawing on BindingDB's records for doi:10.1021/jm0003844 (Pfizer, 2001), this text covers IC50 for four compounds.

SMILES strings stand for the structures.

This assay concerns the target Human immunodeficiency virus type 1 protease (Human immunodeficiency virus 1, UniProt Q72874). Put plainly: HIV-1 protease inhibition. The method, boiled down: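 Affinity-purified HIV-1 protease (1.5 nM final) with 40 µM peptide substrate His-Lys-Ala-Arg-Val-Leu-(p-NO2-Phe)-Glu-Ala-Nle-Ser-NH2 and 1.0% DMSO. Buffer: 80 mM MES, 160 mM NaCl, 1.0 mM DTT, 1.0 mM EDTA, 0.1% PEG 8000, pH 6.2. Incubated 60 min at 37 °C, then quenched with TFA (2% final). Products separated by reverse-phase HPLC and read at 220 nm. Percent control derived from % conversion with vs without inhibitor; IC50 then determined.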
`Cc1cc(SC2C(=O)CC(CCc3ccsc3CO)(C(C)C)OC2=O)c(C(C)(C)C)cc1CO` (centres undefined) [3-(2-tert-Butyl-4-hydroxymethyl-5-methyl-phenylsulfanyl)-4-hydroxy-6-[2-(2-hydroxymethyl-thiophen-3-yl)-ethyl]-6-isopropyl-5,6-dihydro-pyran-2-one]: the midpoint of inhibition, the IC50, lay at 14 nM.
With `Cc1cc(SC2C(=O)CC(CCc3cscn3)(C(C)C)OC2=O)c(C(C)(C)C)cc1CO` (centres undefined) [3-(2-tert-Butyl-4-hydroxymethyl-5-methyl-phenylsulfanyl)-4-hydroxy-6-isopropyl-6-(2-thiazol-4-yl-ethyl)-5,6-dihydro-pyran-2-one], the midpoint of inhibition, the IC50, lay at 1.3 nM. This IC50 is about 11-fold lower than that of the compound before.
With `Cc1cc(SC2C(=O)CC(CCc3nc(C(C)C)cs3)(C(C)C)OC2=O)c(C(C)(C)C)cc1CO` (centres undefined) [3-(2-tert-Butyl-4-hydroxymethyl-5-methyl-phenylsulfanyl)-4-hydroxy-6-isopropyl-6-[2-(4-isopropyl-thiazol-2-yl)-ethyl]-5,6-dihydro-pyran-2-one] the figure was 14 nM; with `Cc1cc(SC2C(=O)CC(CCc3ncsc3C)(C(C)C)OC2=O)c(C(C)(C)C)cc1CO` (centres undefined) [3-(2-tert-Butyl-4-hydroxymethyl-5-methyl-phenylsulfanyl)-4-hydroxy-6-isopropyl-6-[2-(5-methyl-thiazol-4-yl)-ethyl]-5,6-dihydro-pyran-2-one], 1.3 nM.
